Reference: ChEMBL document CHEMBL4138115, “An evaluation of Minor Groove Binders as anti-fungal and anti-mycobacterial therapeutics” (Eur J Med Chem, 2017)
Converted amounts (≈) assume the structure as drawn. The source made the active and inactive calls. The calls are words filed in the database; no cut-off is given here.

Tests used:
Staphylococcus aureus = experiment: Antibacterial activity against methicillin-resistant Staphylococcus aureus ATCC 43300 after 18 hrs by two-fold serial dilution assay; format: functional; conditions: ATCC 43300, 18 h
Summary of the method: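 MRSA ATCC 43300 grown overnight in cation-adjusted Mueller Hinton broth at 37 °C, diluted 40-fold, grown 1.5–3 h to mid-log. Inoculated at 5 × 10⁵ CFU/mL into two-fold compound dilutions (final 32–0.25 range). Incubated 18 h at 37 °C without shaking; OD600 read. Inhibition normalised to media-only and untreated-bacteria controls. MIC taken as lowest concentration giving ≥80% inhibition; duplicates (n = 2).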

[1] = test system: Trypanosoma brucei brucei; experiment: Antiparasitic activity against Trypanosoma brucei brucei Lister 427 after 48 hrs by Alamar blue assay; format: functional, organism-based; conditions: Lister 427, 48 h
Summary of the method: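 Bloodstream-form Lister 427 in HMI-9 with 10% heat-inactivated FBS, counted by haemocytometer and seeded at 2 × 10⁴ cells/mL over serial compound dilutions. After 48 h at 37 °C, 5% CO₂, resazurin (0.49 mM solution in PBS) added for a further 24 h. Fluorescence ex 544/em 590 nm; EC50 from curve fit. Duplicates, at least three independent occasions.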

Candida albicans = experiment: Antifungal activity against Candida albicans ATCC 90028 after 24 hrs by resazurin dye-based two-fold serial dilution assay; format: functional; conditions: ATCC 90028, 24 h
Trypanosoma congolense = experiment: Antiparasitic activity against Trypanosoma congolense IL3000 after 69 hrs by Alamar blue assay; format: functional, organism-based; conditions: IL3000, 69 h
Summary of the method: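 Bloodstream-form IL3000 counted electronically and seeded at 1.25 × 10⁵ trypanosomes/ml into threefold serial compound dilutions. Kept 69 h at 34 °C, 5% CO₂, then resazurin (12.5 mg per 100 mL PBS) added for 3 h. Fluorescence ex 536/em 588 nm gives EC50. Three separate assay runs.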

[2] = Lipophilicity of the compound assessed as retention time by HPLC method; format: physicochemical
Summary of the method: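 Reverse-phase C18 HPLC with water and acetonitrile, each containing 0.1% TFA. Gradient runs from 100% water to 100% acetonitrile over 1 h; lipophilicity reported as retention time in minutes.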

Salmon testes DNA = experiment: Binding affinity to wild type salmon sperm DNA assessed as change in melting temperature at 10 uM; format: nucleic-acid assay; conditions: Salmonidae
[3] = test system: Mycobacterium tuberculosis; experiment: Antimycobacterial activity against GFP labelled Mycobacterium tuberculosis H37Rv up to 14 days by fluorescence assay; format: functional
Summary of the method: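 GFP-labelled Mtb H37Rv at 1 × 10^5 CFU/well in 7H9 broth with 10% OADC and 25 kanamycin. Two-fold compound dilutions were tested. Incubated at 37 °C without shaking.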

Cryptococcus neoformans = experiment: Antifungal activity against Cryptococcus neoformans ATCC 208821 after 24 hrs by resazurin dye-based two-fold serial dilution assay; format: functional
[4] = Cytotoxicity against HEK293 cells reduction in cell viability after 20 hrs by resazurin dye based fluorescence assay; conditions: human
Summary of the method: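 HEK-293 cells at 4000 per well in DMEM with 10% FBS, exposed to two-fold dilutions from 32 to 0.25 (final) for 20 h at 37 °C, 5% CO₂. Resazurin added (100 final) for 3 h more; fluorescence ex 560/em 590 nm. CC50 is the concentration giving 50% cytotoxicity. Duplicates.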

SMILES	MIC80 (Staphylococcus aureus) [µg/mL]	EC50 [1] [µM]	MIC80 (Candida albicans) [µg/mL]	EC50 (Trypanosoma congolense) [µM]	Retention_time [2] [min]	ΔTm (Salmon testes DNA) [°C]	MIC99 [3]	MIC70 (Cryptococcus neoformans) [µg/mL]	CC50 at 20 h [4] [µg/mL]	MIC99 ([3]; 336 h) [µg/mL]
CC(=O)Nc1cc(C(=O)Nc2cc(C(=O)Nc3cc(C(=O)NCCCN(C)C)n(C)c3)n(C)c2)n(C)c1	> 32	> 100	> 32	7	18.3	5	inactive	>32		
COc1cccc(C(=N)Nc2cc(C(=O)Nc3cc(C(=O)Nc4cc(C(=O)NCCCN(C)C)n(C)c4)n(C)c3)n(C)c2)c1	> 32	44	> 32	1.4	17.5	11	inactive	>32		
CC(C)CCc1sc(NC(=O)c2cc(NC(=O)c3cc(NC(=N)c4ccc(Cl)cc4)cn3C)cn2C)nc1C(=O)NCCCN(C)C	8 (≈ 11.8 µM)	13	> 32	4.3	26.8	4		4 (≈ 5.88 µM)	10 (≈ 14.7 µM)	13 (≈ 19.1 µM)
CC(C)CCn1cc(NC(=O)c2cc(NC(=O)c3cc(NC(=N)c4cnc5ccccc5c4)cn3C)cn2C)cc1C(=O)NCCCN(C)C	32 (≈ 47.1 µM)	2.7	> 32	0.82	24.8	17		8 (≈ 11.8 µM)	12 (≈ 17.7 µM)	25 (≈ 36.8 µM)
CC(C)CCn1cc(NC(=O)c2cc(NC(=O)c3cc(NC(=N)c4ccccc4)cn3C)cn2C)cc1C(=O)NCCCN(C)C	> 32	33	> 32	1.2	22.6	8	inactive	>32		
CC(C)CCc1sc(NC(=O)c2cc(NC(=O)c3cc(NC(=N)c4ccccc4)cn3C)cn2C)nc1C(=O)NCCCN(C)C	> 32	23	> 32	5.8	26.2	7		4 (≈ 6.19 µM)	> 32	25 (≈ 38.7 µM)
COc1cccc(C(=N)Nc2cc(C(=O)Nc3cc(C(=O)Nc4cc(C(=O)NCCCN(C)C)n(CCC(C)C)c4)n(C)c3)n(C)c2)c1	> 32	24	> 32	1.4	23.8	5	inactive	>32	> 32	
CN(C)CCCNC(=O)c1cc(NC(=O)c2cc(NC(=O)c3cc(NC(=N)c4ccccc4)cn3C)cn2C)cn1C	> 32	> 100	> 32	2.2	17.8	11	inactive	>32		
COc1cccc(C(=N)Nc2cc(C(=O)Nc3cc(C(=O)Nc4nc(C(=O)NCCCN(C)C)c(CCC(C)C)s4)n(C)c3)n(C)c2)c1	1 (≈ 1.48 µM)	17	> 32	5.8	26.8	7		2 (≈ 2.96 µM)	> 32	25 (≈ 37 µM)
CN(C)CCCNC(=O)c1cc(NC(=O)c2cc(NC(=O)c3cc(NC(=N)N)cn3C)cn2C)cn1C	> 32	> 100	> 32	6.2	14.2	5	inactive	>32		
CC(C)CCn1cc(NC(=O)c2cc(NC(=O)c3cc(NC(=N)N)cn3C)cn2C)cc1C(=O)NCCCN(C)C	> 32	49	> 32	5.2	20.1	4	inactive	32 (≈ 56.5 µM)	> 32	
CC(=O)Nc1cc(C(=O)Nc2cc(C(=O)Nc3cc(C(=O)NCCCN(C)C)n(CCC(C)C)c3)n(C)c2)n(C)c1	> 32	54	> 32	6.5	22.8	3	inactive	>32		
CC(C)CCc1sc(NC(=O)c2cc(NC(=O)c3cc(NC(=N)N)cn3C)cn2C)nc1C(=O)NCCCN(C)C	16 (≈ 27.4 µM)	15	> 32	6.1	23.4	4	inactive	4 (≈ 6.84 µM)	20 (≈ 34.2 µM)	
CC(C)CCc1sc(NC(=O)c2cc(NC(=O)c3cc(NC(=N)c4cnc5ccccc5c4)cn3C)cn2C)nc1C(=O)NCCCN(C)C	1 (≈ 1.43 µM)	3.3	> 32	1.9	27.3	2	inactive	0.25 (≈ 0.359 µM)	1.2 (≈ 1.72 µM)	
CC(C)CCc1sc(NC(=O)c2cc(NC(=O)c3cc(NC(=N)c4cccc(Cl)c4)cn3C)cn2C)nc1C(=O)NCCCN(C)C	2 (≈ 2.94 µM)	13	> 32	5.6	26.9	5		2 (≈ 2.94 µM)	9.2 (≈ 13.5 µM)	13 (≈ 19.1 µM)
CC(=O)Nc1cc(C(=O)Nc2cc(C(=O)Nc3nc(C(=O)NCCCN(C)C)c(CCC(C)C)s3)n(C)c2)n(C)c1	16 (≈ 27.4 µM)	28	> 32	9.1	27.1	4	inactive	16 (≈ 27.4 µM)	> 32	
CN(C)CCCNC(=O)c1cc(NC(=O)c2cc(NC(=O)c3cc(NC(=N)c4cnc5ccccc5c4)cn3C)cn2C)cn1C	> 32	5.7	> 32	0.6	19.7	> 17		8 (≈ 12.8 µM)	> 32	25 (≈ 40.1 µM)
